# SF1 activator = activators of human nuclear receptor SF-1 | CHO-K1 Gal4-SF-1 LBD luciferase reporter; % increase over DMSO SF-1-specific signal | activation, % at 10 µM | 1.9% of 65,000 active | AID 522;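 active = activation above the mean activation of all tested compounds plus 3 SD, cut at about 50% in these data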
#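 Assay system: CHO-K1 cells co-transfected with Gal4 DBD–human SF-1 LBD, 5xGal4 luciferase reporter / Input: 4,000 cells per well / Incubation: 20 h compound exposure at 37 °C after 1 h cell settling / Detection: SteadyLite luciferase luminescence / Control set: DMSO negative control and −SF1 background wells / Replication: one test per compound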
# mHtt clearance = compounds clearing mutant huntingtin protein. HeLa Exon1htt(103Q)mCFP, aggregate imaging; zero = plate's median compound well. inhibition, % at 1.5 µM. 0.42% of 47,000 active;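 active = inhibition of aggregate fluorescence above about 70%, also judged a hit by eye on the cell image, limit read from the data, passing the limit was not always enough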;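 also: cells exposed to compound for three days before fixation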
# RORA act = activators of human nuclear receptor RORA | P35398 | CHO-K1 Gal4-RORA LBD luciferase reporter, luminescence; percent increase over mock-subtracted basal signal | activation, % at 10 µM | 1.5% of 65,000 active;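 active = activation above the mean of all tested compounds plus 3 SD, cut at about 49% in these data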;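 also: 0% = DMSO-treated RORA cells and 100% = added signal equal to DMSO minus mock-transfected cells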
# M1 antagonist = M1 muscarinic receptor (rat) antagonism | P08482 | CHO-M1 cells, Fluo-4 calcium, ACh EC80 antagonist mode; active compounds read low | B-score at 10 µM | 3.4% of 64,000 active | AID 628;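 active = calcium fluorescence response, raw or row-and-column corrected B-score, differing from the plate sample mean either way at a set confidence level, mostly lower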
# D1 allo mod = allosteric modulators of human D1 dopamine receptor; P21728; HEK293 D1, CRE-luciferase, dopamine EC30 potentiation; actives deviate in either direction; B-score at 10 µM; 5.9% of 58,000 active; AID 641;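 active = luminescence count or its row- and column-corrected plate score outside the 99.7% band of the plate's sample wells, on either side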
# Target sequence (P21728 whole entry, looked up): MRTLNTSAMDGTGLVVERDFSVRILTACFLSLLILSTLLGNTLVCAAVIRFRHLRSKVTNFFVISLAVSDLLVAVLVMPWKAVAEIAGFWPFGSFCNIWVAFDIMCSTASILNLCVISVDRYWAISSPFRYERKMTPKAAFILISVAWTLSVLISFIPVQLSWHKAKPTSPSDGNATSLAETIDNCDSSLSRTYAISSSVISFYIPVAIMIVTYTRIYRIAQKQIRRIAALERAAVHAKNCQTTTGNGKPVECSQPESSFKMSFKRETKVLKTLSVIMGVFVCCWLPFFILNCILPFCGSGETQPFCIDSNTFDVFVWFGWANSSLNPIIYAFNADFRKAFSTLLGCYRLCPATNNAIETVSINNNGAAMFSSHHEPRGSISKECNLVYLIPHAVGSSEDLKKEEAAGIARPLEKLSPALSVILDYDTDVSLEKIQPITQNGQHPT
# M1 agonist = M1 muscarinic receptor agonism. CHO-M1 cells, Fluo-4 calcium fluorescence, agonist mode; active compounds read high. B-score at 10 µM. 3% of 64,000 active;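 active = fluorescence rise, raw or as B-score row- and column-corrected plate score, outside the 99.7% band of its plate's samples, either direction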
# D1 PAM confirm = confirmation of human D1 dopamine receptor allosteric modulators; shares compounds with D1 allo mod; HEK293 D1 CRE-luciferase, dopamine EC30 potentiation; active compounds read high; luminescence at 10 µM; 88% of 2,200 active; AID 642;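 active = luminescence in either of two replicates above the same-plate mean plus 3 SD of the low-dose dopamine control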
# D1 ag no DA = activates D1 CRE-luciferase signal without dopamine present; shares compounds with D1 allo mod; HEK293 D1 CRE-luciferase, luminescence, no dopamine; active compounds read high; luminescence at 10 µM; 0.8% of 1,900 active; in the data active = luminescence above about 3900
# Isoprot counter = alters isoproterenol CRE-luciferase response in HEK293 cells. shares compounds with D1 allo mod. HEK293 D1 CRE-luciferase, isoproterenol EC30 counter-screen. calls only at 10 µM. 63% of 2,200 active. AID 647;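 active = luminescence in either replicate above plate mean of wells with a partly effective reference agonist dose plus 3 SD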;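 also: isoproterenol raises cAMP through native beta-adrenoceptor Gs so signal bypasses D1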
# * hit, by the source's call; i = inactive; / = no result given; + = active, no number. The list is not random: actives were taken first. Their share in the collection is about 11%.
SMILES,SF1 activator,mHtt clearance,RORA act,M1 antagonist,D1 allo mod,M1 agonist,D1 PAM confirm,D1 ag no DA,Isoprot counter
C=CCn1c(COc2ccccc2)nnc1SCC(=O)C(C)(C)C,13,-18,14,0.4,0.5,0.067,/,/,/
Cc1onc(-c2ccccc2)c1C(=O)Nc1ccc2c(c1)OCO2,2,/,11,-0.49,5*,-0.29,11760*,1796,i
Cc1cccc(-c2c3c(=O)n(C)c(=O)n(C)c3cn2-c2ccccc2O)c1,10,/,11,0.48,5.8*,0.56,9336*,1844,i
Cc1nn(CCCC(=O)N2CCc3ccccc3C2)c(=O)c2cc3sccc3n12,-2,/,31,-2,0.071,-0.57,/,/,/
Fc1ccc(-c2nc3nc4ccccc4nc3n2Cc2ccco2)cc1,37,-12,45,0.037,0.32,0.17,/,/,/
COc1ccc(-n2nc3c(c2NC(=O)c2c(-c4ccccc4Cl)noc2C)CS(=O)(=O)C3)cc1,-4,/,-10,0.69,0.16,-0.37,/,/,/
CCOc1nc(C)ccc1-c1noc(-c2ccncc2)n1,36,-4,14,0.35,18*,0.83,11268*,1692,+
COc1ccccc1CN1C(=S)SC(C)(C)C1NO (configuration not stated),9,18,2,0.71,0.014,0.19,/,/,/
CC(C(=O)N(C)C)N(C#N)c1nc(N(C)C)nc(N(C)C)n1 (configuration not stated),-11,42,-1,0.28,-0.27,0.12,/,/,/
N#Cc1ccccc1Cn1c(=O)n(-c2ccc(CC(=O)NCc3ccco3)cc2)c(=O)c2sccc21,-19,/,8,0.21,-0.22,-0.0099,/,/,/
N#CCCCCn1c(-c2cncs2)nc2ccccc21,10,-8,-4,1,4.7*,0.015,17344*,1684,+
N#Cc1c2n(c3c(=O)n(Cc4ccccc4Cl)cnc13)CCCCC2,-10,15,-25,-0.25,8.6*,-0.093,11076*,1496,+
N#Cc1c(N2CCN(C(=O)c3ccco3)CC2)nc(-c2ccccc2)c2c1CCCC2,-5,/,-10,-0.019,2.8*,-0.6,13716*,1492,+
Cc1ccc(CCNS(=O)(=O)c2cnc[nH]2)cc1,13,/,26,-0.2,3.2*,1,6464*,1552,i
COc1ccc(-c2cc(C(=O)NCc3cccnc3)no2)cc1OC,29,-89,8,0.24,4.2*,0.47,9080*,/,i
Cc1ccc(-c2nc(NC(=O)CSc3nnc4scc(-c5ccccc5)n34)ns2)cc1,-12,/,12,0.27,-2,1.3,/,/,/
CSc1ncc(Cl)c(C(=O)NCc2ccc3c(c2)OCO3)n1,22,-82,-17,1.4,12*,-1.1,16252*,1504,+
CCCOc1ccccc1NC(=O)c1ccc(N)cc1,-2,/,18,-1.1,3*,-0.35,7556*,1560,i
O=C(CSc1nnnn1Cc1ccccc1)c1ccccc1,-4,-40,-16,0.96,4*,0.45,5880*,1460,i
C/C(Cl)=C\Cn1c(Nc2ccccc2)nc2c1c(=O)n(C)c(=O)n2C,24,1,27,-0.47,14*,0.31,11964*,/,+
Fc1ccc(-c2cc(C(F)(F)F)nc(-n3cncn3)n2)cc1,-11,-16,-12,0.016,3.4*,-1.2,8460*,1488,i
Nc1ncnc2c1ncn2CCN1CCOCC1,6,63,-8,0.54,-0.32,0,/,/,/
CC(=O)N1CN(CCCn2ccnc2)Cc2c1sc1c2CCCC1,12,/,1,-1.6,/,0.018,/,/,/
O=S(=O)(Nc1ccccn1)c1ccc(C2CCCCC2)cc1,-2,11,-15,/,0.5,/,/,/,/
COc1ccc(OC)c2sc(NC(=O)C3CC3)nc12,3,-28,2,-0.0053,3.9*,0.33,10100*,/,i
SMILES,SF1 activator,mHtt clearance,RORA act,M1 antagonist,D1 allo mod,M1 agonist,D1 PAM confirm,D1 ag no DA,Isoprot counter
COc1ccccc1C(=O)Nc1c2c(nn1-c1cccc(C)c1C)CS(=O)(=O)C2,-5,20,-20,-0.043,6.6*,-0.26,14916*,1716,+
CC(NC(=O)Cn1cc(C(=O)C2CC2)c2ccccc21)c1ccccc1 (configuration not stated),/,-43,/,/,/,/,/,/,/
COC(=O)c1ccc(Oc2c(C)oc3c(CN4CCN(C)CC4)c(O)ccc3c2=O)cc1,-4,-26,5,-2,/,0.49,/,/,/
Cc1cccc(-n2ncc3c(N(C)C4CCCCC4)ncnc32)c1,-77,/,-73,0.085,/,-0.19,/,/,/
CC(O)Cn1cnc2c1c(=O)n(C)c(=O)n2C (configuration not stated),-4,/,-18,0.65,0.48,-0.83,/,/,/
COc1ccc(CNc2nc(NCc3ccc(OC)cc3)n(S(C)(=O)=O)n2)cc1,-2,/,14,0.013,4.7*,0.016,9448*,1620,+
O=C(CSc1nc(Nc2ccccc2)nc(N2CCOCC2)n1)N1CCCC1,2,13,5,-0.44,5.6*,0.79,9432*,1476,+
CCN(C(=O)COC(=O)c1cc(C)n(-c2ccc(F)cc2)c1C)C1CCS(=O)(=O)C1 (configuration not stated),-3,-3,2,0.056,0.66,0.046,/,/,/
O=C(CNS(=O)(=O)c1ccc(Br)s1)N1CCN(c2ncccn2)CC1,-3,-11,4,0.36,-0.6,1.3,/,/,/
O=C(Cc1ccccc1)Nc1ccc2oc(-c3cccnc3)nc2c1,20,21,6,-0.55,0.57,0.24,/,/,/
c1cc2c3c(cccc3c1)C(N1CCN(C3=Nc4cccc5cccc3c45)CC1)=N2,/,-11,/,/,/,/,/,/,/
CCCc1[nH]nc2c1C1(CCN(C(=O)OCc3ccccc3)CC1)C(C#N)=C(N)O2,5,-42,15,-0.73,2.5*,1.5,8040*,1388,+
Nc1[nH]nc2nc(N3CCOCC3)nc(-c3ccccc3)c12,14,/,12,0.46,9.8*,0.53,13488*,/,+
COc1cccc(-c2cc(C(=O)N3CCCc4ccccc43)no2)c1,19,7,13,-0.73,0.6,-0.21,/,/,/
COc1ccc(NC(=O)C2CCCCN2N)cc1OC (configuration not stated),/,49,/,/,/,/,/,/,/
COc1cc(-c2nnc(SCC(=O)Nc3cc(C)on3)n2C)cc(OC)c1O,-24,-6,5,-0.063,-0.4,-0.0066,/,/,/
O=S(=O)(c1cccc(-c2nc3n(n2)Cc2ccccc2-3)c1)N1CCCC1,33,/,-6,-0.35,4.9*,0.19,7316*,1740,+
CC1(C)Cc2c(C#N)c(NC3CCCCC3)nc(-c3ccco3)c2CO1,0,/,-8,0.3,3.4*,-0.34,8368*,1616,i
